Activity calls are given as the source filed them.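 How the source made its calls, unless noted: active means current rise at least 3 SD above the untreated control mean in each of two repeat wells; inactive means the rest.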
The compounds below were run against Potassium voltage-gated channel subfamily KQT member 2 (Rattus norvegicus) (UniProt O88943) (assay: rat KCNQ2 channel potentiation, selectivity assay for KCNQ1 potentiator project, KCNQ2-CHO-K1 cells (AID 493009;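 active means mean duplicate potentiation above the buffer control mean plus 5 SD of buffer wells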;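 further: assay conditions were tuned for KCNQ1 rather than KCNQ2 modulators; signal is max minus min fluorescence divided by baseline after thallium stimulus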)). Settings: FluxOR thallium flux fluorescence, at 10 µM; hits give high values, scaled: buffer 0, activator control 100.
Potassium voltage-gated channel subfamily KQT member 2 (Rattus norvegicus), sequence (O88943 whole entry, looked up): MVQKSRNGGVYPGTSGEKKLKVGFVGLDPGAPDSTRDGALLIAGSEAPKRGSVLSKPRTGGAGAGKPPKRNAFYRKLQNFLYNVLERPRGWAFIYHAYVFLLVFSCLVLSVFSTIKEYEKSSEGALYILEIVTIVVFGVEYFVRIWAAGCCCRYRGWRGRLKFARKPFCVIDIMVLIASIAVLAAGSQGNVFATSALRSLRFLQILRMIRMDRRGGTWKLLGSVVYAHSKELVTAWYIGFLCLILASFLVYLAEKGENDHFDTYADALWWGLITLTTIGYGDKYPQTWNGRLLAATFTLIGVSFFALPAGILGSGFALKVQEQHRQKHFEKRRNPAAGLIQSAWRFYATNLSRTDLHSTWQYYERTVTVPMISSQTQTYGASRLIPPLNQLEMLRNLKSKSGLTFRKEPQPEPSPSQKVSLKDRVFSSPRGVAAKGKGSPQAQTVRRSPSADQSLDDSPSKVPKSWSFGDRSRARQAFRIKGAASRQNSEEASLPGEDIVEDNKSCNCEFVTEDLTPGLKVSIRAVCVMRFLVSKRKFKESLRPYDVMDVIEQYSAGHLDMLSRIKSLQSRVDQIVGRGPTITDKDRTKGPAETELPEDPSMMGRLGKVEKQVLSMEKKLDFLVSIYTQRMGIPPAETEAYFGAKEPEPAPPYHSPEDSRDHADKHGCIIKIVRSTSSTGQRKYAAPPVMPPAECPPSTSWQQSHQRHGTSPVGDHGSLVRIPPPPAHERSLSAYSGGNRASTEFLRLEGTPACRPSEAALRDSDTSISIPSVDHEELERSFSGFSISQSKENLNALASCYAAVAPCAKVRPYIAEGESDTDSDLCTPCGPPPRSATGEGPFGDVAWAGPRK
In the case of `Cc1ccc(OCC(=O)NNC(=O)C(=O)NC(C)(C)C)cc1`, the potentiation is reported as 176% (active).
For `Oc1c(Br)cc(Br)cc1C=Nc1cccnc1`, the outcome was “inactive”.
For `N#Cc1ccc(-c2nc3ccc(Br)cc3c(=O)n2O)cc1`, the potentiation was 354% (active).
`COc1ccc(C(=O)N2CCC(n3nccc3NC(=O)C3CCOC3)CC2)cc1` (stereo not given) was tested, and the outcome was “inactive”.
In the case of `S=c1nn[nH]n1C12CC3CC(CC(C3)C1)C2`, the potentiation is reported as 210% (active).
In the case of `Oc1c(N=NC(=S)Nc2ccccc2F)c2ccccc2n1Cc1ccccc1Cl`, the potentiation is reported as 210% (active).
`Cc1[nH]n(C(N)=S)c(=O)c1N=Nc1ccc2ccccc2c1` was tested, and the potentiation was 628% (active).
For `CCCCn1c(-c2csc3c2CCC(C)C3)n[nH]c1=S` (stereo not given), the potentiation was 150% (active).
With `O=C(NC(=S)N1CCc2ccccc21)c1ccccc1` the potentiation was 366% (active).
With `Cc1ccccc1-c1nc(-c2ccccn2)no1` the outcome was “inactive”.
With `O=C(CSc1nc2ccccc2s1)c1cc2ccccc2o1` the outcome was “inactive”.
With `Oc1ccc(CN2CCCCC2)c2cccnc12` the potentiation was 144% (active).
For `COc1ccc(-n2nc(C(=O)NCC(=O)N3CCC(C(N)=O)CC3)c3ccccc3c2=O)cc1`, the outcome was “inactive”.
`CN(C)c1ccc(-c2nn3c(-c4ccccc4Cl)nnc3s2)cc1` was tested, and the outcome was “inactive”.
For `Cc1cc(C)n(CCNS(=O)(=O)c2ccccc2)n1`, the outcome was “inactive”.
For `Cc1cc(C=NCCO)c(C)n1-c1cc(Cl)ccc1Cl`, the outcome was “inactive”.
In the case of `Cc1ccc(-c2nc3ccc(Cl)cc3c(=O)n2O)cc1`, the potentiation is reported as 523% (active).
For `O=C(CC(=O)c1ccccc1O)c1cccc(F)c1`, the potentiation was 188% (active).
For `O=C(O)CCSc1ncnc2sc(-c3ccccc3)cc12`, the potentiation was 220% (active).
In the case of `S=c1nc2ccccc2c2nc(-c3ccccc3)[nH]n12`, the outcome is reported as “inactive”.
With `N=c1ncn(Cc2ccccc2)c2nc(SCCOc3ccccc3)[nH]c12` the outcome was “inactive”.
For `CC1CCCC(NC(=S)NC(=O)c2ccccc2Br)C1C` (stereo not given), the outcome was “inactive”.
`C=CCNC(=S)Nc1sc2c(c1C(=O)OCC)CC(C(C)C)OC2` (stereo not given) was tested, and the potentiation was 246% (active).
With `O=C1N(Cc2ccc(F)cc2)CCN1c1ccc(F)cc1` the potentiation was 144% (active).
With `Cc1c(C(=O)NC(=S)NCc2cccnc2)oc2ccccc12` the outcome was “inactive”.
For `O=C(c1ccccc1)N1CCCC(c2ccc(Cl)cc2)=N1`, the outcome was “inactive”.
With `CCCc1cc2c(-c3ccccc3)cc(=O)oc2cc1OCc1ccc(C(=O)O)o1` the potentiation was 222% (active).
`CSc1nsc(SCC(=O)Nc2ccccc2)n1` was tested, and the outcome was “inactive”.
`CN(C)S(=O)(=O)c1ccc(Cl)c(NC(=O)CN2CCCCCC2)c1` was tested, and the outcome was “inactive”.
In the case of `CCc1ccc(/C=N/NC(=O)Cc2cccn2C)cc1`, the outcome is reported as “inactive”.
With `O=C1c2cccc3cccc(c23)C(=O)N1c1cccc(O)c1` the outcome was “inactive”.
In the case of `COc1cccc(C(=O)NC(=S)Nc2ccc3c4c(cccc24)CC3)c1`, the outcome is reported as “inactive”.
With `CCOc1ccccc1NC(=O)C(=O)CC(=O)c1ccc(OC)cc1` the potentiation was 216% (active).
For `Cc1ccc2nc(C)cc(N/N=C/c3cccnc3)c2c1`, the outcome was “inactive”.
In the case of `CCc1nnc(NC(=O)CCC(=O)N2CCN(C3CCCCC3)CC2)s1`, the outcome is reported as “inactive”.
With `COc1ccccc1C(=O)Nc1ccnn1C1CCN(CCCC2CCCC2)CC1` the outcome was “inactive”.
In the case of `OC(c1cc(C(F)(F)F)nc2c(Cl)cc(Cl)cc12)C1CCCCN1` (stereo not given), the outcome is reported as “inactive”.
With `CCCN(CCC)CCNC(=O)Cn1cnc2sc(C)c(S(=O)(=O)N3CCOCC3)c2c1=O` the outcome was “inactive”.
`CCC(O)(CC)C(=O)NN(C(=O)CCl)c1ccccc1` was tested, and the outcome was “inactive”.
For `COc1cc(/C=N/NC(=O)c2ccoc2C)ccc1OCCN1CCCCC1`, the outcome was “inactive”.

Each compound was assayed against Potassium voltage-gated channel subfamily KQT member 1 (Homo sapiens) (UniProt P51787) (assay: KCNQ1 channel current potentiators, confirmation, orthogonal assay for KCNQ1 potentiator project, IonWorks patch clamp, KCNQ1-CHO cells (AID 493184)). Settings: automated patch clamp current, at 10 µM; hits give high values.
Potassium voltage-gated channel subfamily KQT member 1 (Homo sapiens), sequence (P51787 whole entry, looked up): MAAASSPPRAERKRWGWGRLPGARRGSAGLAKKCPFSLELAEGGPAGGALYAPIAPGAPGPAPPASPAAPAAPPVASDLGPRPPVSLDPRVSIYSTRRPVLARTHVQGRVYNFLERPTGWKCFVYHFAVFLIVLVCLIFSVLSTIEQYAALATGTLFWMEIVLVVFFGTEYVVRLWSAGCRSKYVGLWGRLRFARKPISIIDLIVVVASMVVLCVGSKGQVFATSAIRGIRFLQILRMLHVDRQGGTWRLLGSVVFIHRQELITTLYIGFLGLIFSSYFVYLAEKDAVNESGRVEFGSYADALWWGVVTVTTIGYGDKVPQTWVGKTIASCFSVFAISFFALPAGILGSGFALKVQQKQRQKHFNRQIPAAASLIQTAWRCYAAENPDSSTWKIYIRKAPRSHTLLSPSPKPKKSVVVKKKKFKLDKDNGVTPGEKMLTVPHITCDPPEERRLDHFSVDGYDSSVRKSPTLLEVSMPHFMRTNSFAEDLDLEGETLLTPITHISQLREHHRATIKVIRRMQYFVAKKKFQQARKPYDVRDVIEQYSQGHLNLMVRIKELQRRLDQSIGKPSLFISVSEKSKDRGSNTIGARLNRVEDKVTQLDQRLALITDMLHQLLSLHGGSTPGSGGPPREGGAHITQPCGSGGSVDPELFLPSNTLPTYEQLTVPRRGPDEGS
In short: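 Read-out: Percent current increase versus pre-compound level | Assay system: CHO cells carrying KCNQ1 | Measured by: Automated perforated-patch electrophysiology | Medium: External bath solution at pH 7.4 | Dosing: One dose, 10 µM final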
`Cc1ccc(OCC(=O)NNC(=O)C(=O)NC(C)(C)C)cc1` was tested, and the outcome was “inactive”.
`Oc1c(Br)cc(Br)cc1C=Nc1cccnc1` was tested, and the outcome was “inactive”.
With `N#Cc1ccc(-c2nc3ccc(Br)cc3c(=O)n2O)cc1` the outcome was “inactive”.
In the case of `COc1ccc(C(=O)N2CCC(n3nccc3NC(=O)C3CCOC3)CC2)cc1` (stereo not given), the outcome is reported as “inactive”.
`S=c1nn[nH]n1C12CC3CC(CC(C3)C1)C2` was tested, and the outcome was “inactive”.
In the case of `Oc1c(N=NC(=S)Nc2ccccc2F)c2ccccc2n1Cc1ccccc1Cl`, the outcome is reported as “inactive”.
For `Cc1[nH]n(C(N)=S)c(=O)c1N=Nc1ccc2ccccc2c1`, the outcome was “inactive”.
In the case of `CCCCn1c(-c2csc3c2CCC(C)C3)n[nH]c1=S` (stereo not given), the outcome is reported as “inactive”.
For `O=C(NC(=S)N1CCc2ccccc21)c1ccccc1`, the outcome was “inactive”.
`Cc1ccccc1-c1nc(-c2ccccn2)no1` was tested, and the outcome was “inactive”.
For `O=C(CSc1nc2ccccc2s1)c1cc2ccccc2o1`, the outcome was “inactive”.
In the case of `Oc1ccc(CN2CCCCC2)c2cccnc12`, the outcome is reported as “inactive”.
With `COc1ccc(-n2nc(C(=O)NCC(=O)N3CCC(C(N)=O)CC3)c3ccccc3c2=O)cc1` the outcome was “inactive”.
For `CN(C)c1ccc(-c2nn3c(-c4ccccc4Cl)nnc3s2)cc1`, the outcome was “inactive”.
With `Cc1cc(C)n(CCNS(=O)(=O)c2ccccc2)n1` the outcome was “inactive”.
With `Cc1cc(C=NCCO)c(C)n1-c1cc(Cl)ccc1Cl` the outcome was “inactive”.
In the case of `Cc1ccc(-c2nc3ccc(Cl)cc3c(=O)n2O)cc1`, the outcome is reported as “inactive”.
With `O=C(CC(=O)c1ccccc1O)c1cccc(F)c1` the outcome was “inactive”.
In the case of `O=C(O)CCSc1ncnc2sc(-c3ccccc3)cc12`, the outcome is reported as “inactive”.
`S=c1nc2ccccc2c2nc(-c3ccccc3)[nH]n12` was tested, and the outcome was “inactive”.
`N=c1ncn(Cc2ccccc2)c2nc(SCCOc3ccccc3)[nH]c12` was tested, and the outcome was “inactive”.
In the case of `CC1CCCC(NC(=S)NC(=O)c2ccccc2Br)C1C` (stereo not given), the outcome is reported as “inactive”.
`C=CCNC(=S)Nc1sc2c(c1C(=O)OCC)CC(C(C)C)OC2` (stereo not given) was tested, and the outcome was “inactive”.
With `O=C1N(Cc2ccc(F)cc2)CCN1c1ccc(F)cc1` the outcome was “inactive”.
`Cc1c(C(=O)NC(=S)NCc2cccnc2)oc2ccccc12` was tested, and the outcome was “inactive”.
For `O=C(c1ccccc1)N1CCCC(c2ccc(Cl)cc2)=N1`, the outcome was “inactive”.
`CCCc1cc2c(-c3ccccc3)cc(=O)oc2cc1OCc1ccc(C(=O)O)o1` was tested, and the outcome was “inactive”.
In the case of `CSc1nsc(SCC(=O)Nc2ccccc2)n1`, the outcome is reported as “inactive”.
For `CN(C)S(=O)(=O)c1ccc(Cl)c(NC(=O)CN2CCCCCC2)c1`, the outcome was “inactive”.
In the case of `CCc1ccc(/C=N/NC(=O)Cc2cccn2C)cc1`, the outcome is reported as “inactive”.
`O=C1c2cccc3cccc(c23)C(=O)N1c1cccc(O)c1` was tested, and the outcome was “inactive”.
For `COc1cccc(C(=O)NC(=S)Nc2ccc3c4c(cccc24)CC3)c1`, the outcome was “inactive”.
In the case of `CCOc1ccccc1NC(=O)C(=O)CC(=O)c1ccc(OC)cc1`, the outcome is reported as “inactive”.
In the case of `Cc1ccc2nc(C)cc(N/N=C/c3cccnc3)c2c1`, the outcome is reported as “inactive”.
`CCc1nnc(NC(=O)CCC(=O)N2CCN(C3CCCCC3)CC2)s1` was tested, and the outcome was “inactive”.
For `COc1ccccc1C(=O)Nc1ccnn1C1CCN(CCCC2CCCC2)CC1`, the outcome was “inactive”.
`OC(c1cc(C(F)(F)F)nc2c(Cl)cc(Cl)cc12)C1CCCCN1` (stereo not given) was tested, and the outcome was “inactive”.
In the case of `CCCN(CCC)CCNC(=O)Cn1cnc2sc(C)c(S(=O)(=O)N3CCOCC3)c2c1=O`, the outcome is reported as “inactive”.
`CCC(O)(CC)C(=O)NN(C(=O)CCl)c1ccccc1` was tested, and the outcome was “inactive”.
In the case of `COc1cc(/C=N/NC(=O)c2ccoc2C)ccc1OCCN1CCCCC1`, the outcome is reported as “inactive”.

From PubChem BioAssay
